In ChEMBL document CHEMBL5247578, “Effective synthesis of benzimidazoles-imidazo[1,2-a]pyrazine conjugates: A comparative study of mono-and bis-benzimidazoles for antitumor activity” (Eur J Med Chem, 2019):

Key:
RXF 393 = assay: Antiproliferative activity against human RXF 393 cells assessed as cell growth at 0.0001 M incubated for 48 hrs by SRB assay relative to control; assay type: functional; details: read-out: Activity
TK-10 = assay: Antiproliferative activity against human TK-10 cells assessed as cell growth at 0.00000001 M incubated for 48 hrs by SRB assay relative to control; assay type: functional; details: dose 10 nM, read-out: Activity
MDA-MB-435 = assay: Growth inhibition against human MDA-MB-435 cells incubated for 48 hrs by sulforhodamine B assay; assay type: functional
HOP-92 = assay: Antiproliferative activity against human HOP-92 cells assessed as cell growth at 0.0000001 M incubated for 48 hrs by SRB assay relative to control; assay type: functional; details: dose 100 nM, read-out: Activity
How it was run: (§1)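 NCI-60 five-dose screen (10^-4 to 10^-8 M). Cells grown in RPMI 1640 with 5% FBS and 2 mM L-glutamine, plated at 5,000-40,000 cells/well and preincubated 24 h. Drug given from DMSO stock, then 48 h at 37 °C, 5% CO2. For adherent lines, cells fixed with cold TCA, SRB-stained and read at 515 nm. Percent growth taken against time-zero and untreated control.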

Hs-578T = assay: Antiproliferative activity against human Hs-578T cells assessed as cell growth at 0.00001 M incubated for 48 hrs by SRB assay relative to control; assay type: functional; details: read-out: Activity
How it was run: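 NCI-60 five-dose mode, 10^-4 to 10^-8 M in 10-fold steps. RPMI 1640, 5% FBS, 2 mM L-glutamine; 24 h preincubation, then 48 h drug exposure at 37 °C. Stocks in DMSO at 400× the top concentration, diluted in medium with gentamicin. TCA fixation, SRB staining, absorbance at 515 nm. Percent growth from time-zero (Tz), control (C) and test (Ti) readings.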

SK-MEL-2 = assay: Antiproliferative activity against human SK-MEL-2 cells assessed as cell growth at 0.000001 M incubated for 48 hrs by SRB assay relative to control; assay type: functional; details: read-out: Activity
NCI-H460 = assay: Antiproliferative activity against human NCI-H460 cells assessed as cell growth inhibition by measuring lethal concentration incubated for 48 hrs by sulforhodamine B assay; assay type: functional; details: read-out: LC50 (the source's name)
IGROV-1 [1] = assay: Antiproliferative activity against human IGROV-1 cells assessed as cell growth at 0.00001 M incubated for 48 hrs by SRB assay relative to control; assay type: functional; details: read-out: Activity
SW-620 = assay: Growth inhibition against human SW620 cells incubated for 48 hrs by sulforhodamine B assay; assay type: functional
OVCAR-5 = assay: Antiproliferative activity against human OVCAR-5 cells assessed as cell growth at 0.00000001 M incubated for 48 hrs by SRB assay relative to control; assay type: functional; details: dose 10 nM, read-out: Activity
KM12 = assay: Growth inhibition against human KM12 cells incubated for 48 hrs by sulforhodamine B assay; assay type: functional
MCF7 = assay: Antiproliferative activity against human MCF7 cells assessed as cell growth inhibition by measuring lethal concentration incubated for 48 hrs by sulforhodamine B assay; assay type: functional; details: read-out: LC50 (the source's name)
M14 = assay: Antiproliferative activity against human M14 cells assessed as cell growth at 0.0001 M incubated for 48 hrs by SRB assay relative to control; assay type: functional; details: read-out: Activity
ACHN = assay: Antiproliferative activity against human ACHN cells assessed as cell growth inhibition by measuring lethal concentration incubated for 48 hrs by sulforhodamine B assay; assay type: functional; details: read-out: LC50 (the source's name)
A549 = assay: Growth inhibition against human A549 cells assessed as total growth inhibitory concentration incubated for 48 hrs by sulforhodamine B assay; assay type: functional
SNB-19 = assay: Growth inhibition against human SNB-19 cells incubated for 48 hrs by sulforhodamine B assay; assay type: functional
HEK293 [2] = assay: Cytotoxicity against human HEK293 cells assessed as reduction in cell viability at 0.000001 M incubated for 48 hrs by MTT colorimetric assay relative to control; assay type: toxicity, cell-based; details: hek293, 48 h, 1 µM
IGROV-1 [3] = assay: Growth inhibition against human IGROV-1 cells incubated for 48 hrs by sulforhodamine B assay; assay type: functional
SK-OV-3 = assay: Antiproliferative activity against human SK-OV-3 cells assessed as cell growth at 0.000001 M incubated for 48 hrs by SRB assay relative to control; assay type: functional; details: read-out: Activity
HCT-15 = assay: Antiproliferative activity against human HCT-15 cells assessed as cell growth at 0.00001 M incubated for 48 hrs by SRB assay relative to control; assay type: functional; details: read-out: Activity; how it was run: as §1
HL-60 = assay: Antiproliferative activity against human HL-60 cells assessed as cell growth at 0.00000001 M incubated for 48 hrs by SRB assay relative to control; assay type: functional; details: dose 10 nM, read-out: Activity; how it was run: as §1
SF-539 = assay: Antiproliferative activity against human SF-539 cells assessed as cell growth at 0.00000001 M incubated for 48 hrs by SRB assay relative to control; assay type: functional; details: dose 10 nM, read-out: Activity
UO-31 = assay: Antiproliferative activity against human UO-31 cells assessed as cell growth inhibition by measuring lethal concentration incubated for 48 hrs by sulforhodamine B assay; assay type: functional; details: read-out: LC50 (the source's name)
How it was run: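 NCI-60 five-dose screen (10^-4 to 10^-8 M, 10-fold dilutions; DMSO stocks). Cells in RPMI 1640 with 5% FBS and 2 mM L-glutamine, preincubated 24 h, then exposed 48 h at 37 °C, 5% CO2. Fixed with cold TCA, stained with 0.4% SRB, absorbance read at 515 nm. Time-zero plates used as reference. LC50 taken from [(Ti-Tz)/Tz]×100 […].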

SF-295 = assay: Antiproliferative activity against human SF-295 cells assessed as cell growth at 0.00000001 M incubated for 48 hrs by SRB assay relative to control; assay type: functional; details: dose 10 nM, read-out: Activity
MOLT-4 = assay: Antiproliferative activity against human MOLT-4 cells assessed as cell growth at 0.00000001 M incubated for 48 hrs by SRB assay relative to control; assay type: functional; details: dose 10 nM, read-out: Activity
COLO 205 = assay: Growth inhibition against human COLO 205 cells incubated for 48 hrs by sulforhodamine B assay; assay type: functional
U-251 = assay: Growth inhibition against human U-251 cells incubated for 48 hrs by sulforhodamine B assay; assay type: functional
HEK293 [4] = assay: Cytotoxicity against human HEK293 cells assessed as reduction in cell viability at 0.00001 M incubated for 48 hrs by MTT colorimetric assay relative to control; assay type: toxicity, cell-based; details: hek293, 48 h, 10 µM
SR = assay: Antiproliferative activity against human SR cells assessed as cell growth at 0.0001 M incubated for 48 hrs by SRB assay relative to control; assay type: functional; details: read-out: Activity
BT-549 = assay: Antiproliferative activity against human BT-549 cells assessed as cell growth at 0.000001 M incubated for 48 hrs by SRB assay relative to control; assay type: functional; details: read-out: Activity
How it was run: (§2)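 NCI-60 five-dose screen over 10^-4–10^-8 M (10-fold dilutions). Cells grown in RPMI 1640 with 5% FBS and 2 mM L-glutamine, seeded at 5,000–40,000 cells/well and preincubated 24 h. Drug from DMSO stock, 48 h at 37 °C, 5% CO2. Adherent cells TCA-fixed and stained with 0.4% SRB; A515 read. Percent growth = (Ti−Tz)/(C−Tz)×100, or (Ti−Tz)/Tz×100 when Ti<Tz.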

CCRF-CEM = assay: Antiproliferative activity against human CCRF-CEM cells assessed as cell growth at 0.0000001 M incubated for 48 hrs by SRB assay relative to control; assay type: functional; details: dose 100 nM, read-out: Activity; how it was run: as §2

| SMILES | growth at 100 µM (RXF 393) [%] | growth at 0.01 µM (TK-10) [%] | GI50 (MDA-MB-435) [nM] | growth at 0.1 µM (HOP-92) [%] | growth at 10 µM (Hs-578T) [%] | growth at 1 µM (SK-MEL-2) [%] | CC50 (NCI-H460) [nM] | growth at 10 µM (IGROV-1 [1]) [%] | GI50 (SW-620) [nM] | growth at 0.01 µM (OVCAR-5) [%] | GI50 (KM12) [nM] | CC50 (MCF7) [nM] | growth at 100 µM (M14) [%] | CC50 (ACHN) [nM] | TGI (A549) [nM] | GI50 (SNB-19) [nM] | Activity (HEK293 [2]) [%] | GI50 (IGROV-1 [3]) [nM] | growth at 1 µM (SK-OV-3) [%] | growth at 10 µM (HCT-15) [%] | other results |
| --- | --- | --- | --- | --- | --- | --- | --- | --- | --- | --- | --- | --- | --- | --- | --- | --- | --- | --- | --- | --- | --- |
| COc1ccc(-c2cn3ccnc3c(-c3ccc4ncn(C5CCCCC5)c4c3)n2)cc1 | 19 | 88 | 312 | 94 | 6 | 49 | > 100000 | 19 | 734 | 86 | 1350 | > 100000 | 8 | > 100000 | > 100000 | 836 | 15.07 | 921 | 34 | 9 | growth at 0.01 µM (HL-60): 97%; growth at 0.01 µM (SF-539): 87%; CC50 (UO-31): > 100000 nM; growth at 0.01 µM (SF-295): 87%; growth at 0.01 µM (MOLT-4): 100%; GI50 (COLO 205): 2220 nM; GI50 (U-251): 2220 nM; Activity (HEK293 [4]): 16.51%; growth at 100 µM (SR): 16%; growth at 1 µM (BT-549): 26%; growth at 0.1 µM (CCRF-CEM): 107% |
| c1ccc(Cn2cnc3ccc(-c4nc(-c5ccc6c(c5)ncn6C5CCCCC5)cn5ccnc45)cc32)cc1 | -33 | 84 | 2200 | 98 | 1 | 90 | > 100000 | 3 | 3400 | 89 | 2090 | > 100000 | 6 | > 100000 | 4970 | 4540 | 14.11 | 2140 | 100 | -13 | growth at 0.01 µM (HL-60): 104%; growth at 0.01 µM (SF-539): 88%; CC50 (UO-31): > 100000 nM; growth at 0.01 µM (SF-295): 91%; growth at 0.01 µM (MOLT-4): 112%; GI50 (COLO 205): 1880 nM; GI50 (U-251): 1990 nM; Activity (HEK293 [4]): 14.53%; growth at 100 µM (SR): 6%; growth at 1 µM (BT-549): 62%; growth at 0.1 µM (CCRF-CEM): 113% |
